From ChEMBL document CHEMBL4007431, “Systematic variation of the benzenesulfonamide part of the GluN2A selective NMDA receptor antagonist TCN-201” (Eur J Med Chem, 2017) come the findings set out here.

Active and inactive are the calls of the source. The calls are words filed in the database; no cut-off is given here.

The target in the first assay is T1, Glutamate NMDA receptor; Grin1/Grin2a (Rattus norvegicus) (UniProt P35439+Q00959). In words: Potency index, ratio of TCN-201 IC50 to compound IC50 for rat GluN1A/GluN2A receptor expressed in Xenopus laevis oocytes. The assay is classed as cell-based.
`O=C(NNC(=O)c1ccc(CNS(=O)(=O)c2cccc(Br)c2)cc1)c1ccccc1`: the Ratio IC50 is 2.5.

For another assay, the target named is Glutamate NMDA receptor; Grin1/Grin2a (Rattus norvegicus, UniProt P35439+Q00959). In words: Antagonist activity at rat GluN1A/GluN2A receptor expressed in Xenopus laevis oocytes assessed as inhibition of glutamate/glycine-induced channel current at -70 mV holding potential by two electrode voltage clamp method. The assay is classed as cell-based. In outline: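 Oocytes (stage V, defolliculated) coinjected with 0.8 ng GluN1a and 0.8 ng GluN2A cRNA. TEVC at room temperature, holding −70 mV, perfusion with Ba2+-Ringer (10 HEPES, 90 NaCl, 1 KCl, 1.5 BaCl2 mmol/L, pH 7.4). Currents evoked by glutamate plus glycine. Compounds diluted from 10 mM DMSO stocks into agonist solution, 1 nM to 10 µM final. n = 5 oocytes per concentration. Logistic fit with minimum 0% and maximum 100%; x0 taken as the half-maximal inhibition.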
For orientation: Two-electrode voltage clamp is typically applied to oocytes expressing channels or transporters.
Regarding `O=C(NNC(=O)c1ccc(CNS(=O)(=O)c2ccc(F)c(Cl)c2)cc1)c1ccccc1`, the concentration for half-maximal inhibition (IC50) is 512 nM.
The same measure, in the same setting: to `O=C(NNC(=O)c1ccc(CNS(=O)(=O)c2cccc(Br)c2)cc1)c1ccccc1` belongs 204 nM.

The next assay concerns the target Glutamate NMDA receptor; Grin1/Grin2b (Rattus norvegicus) (UniProt P35439+Q00960). The assay can be described thus: Antagonist activity at rat GluN1A/GluN2B receptor expressed in Xenopus laevis oocytes assessed as inhibition of glutamate/glycine-induced channel current at 10 uM at -70 mV holding potential by two electrode voltage clamp method. The assay is classed as cell-based. The gist of the method: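 Oocytes were injected with GluN1a and GluN2B cRNA and recorded by TEVC with glutamate/glycine activation. Compounds tested at 10 µM, n = 5. One-way ANOVA with Tukey post hoc test.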
As for `O=C(NNC(=O)c1ccc(CNS(=O)(=O)c2ccc(F)c(Cl)c2)cc1)c1ccccc1`, the inhibition result was “inactive”.
Same read-out and setting: to `O=C(NNC(=O)c1ccc(CNS(=O)(=O)c2cccc(Br)c2)cc1)c1ccccc1` belongs “inactive”.

The next assay concerns the target T1, Glutamate NMDA receptor; Grin1/Grin2a (Rattus norvegicus). The assay can be described thus: Antagonist activity at rat GluN1A/GluN2A receptor expressed in Xenopus laevis oocytes assessed as inhibition of glutamate/glycine-induced channel current at 500 nM at -70 mV holding potential by two electrode voltage clamp method relative to TCN-201. The assay is classed as cell-based. The gist of the method: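 GluN1a/GluN2A-coinjected oocytes (0.8 ng of each cRNA) under TEVC at −70 mV and room temperature, perfused with Ba2+-Ringer at pH 7.4. 10 µM (S)-glutamate and 10 µM glycine open the channel. Compound at 500 nM final (from 10 mM DMSO stock) in agonist solution. Current inhibition compared with the lead. At least five oocytes each. One-way ANOVA with Tukey post hoc test.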
In the case of `O=C(NNC(=O)c1ccc(CNS(=O)(=O)c2ccccc2Cl)cc1)c1ccccc1`, the fold change (FC) is -0.092.
As for `O=C(NNC(=O)c1ccc(CNS(=O)(=O)c2ccc(F)cc2)cc1)c1ccccc1`, the fold change (FC) was found to be 0.103.
Regarding `O=C(NNC(=O)c1ccc(CNS(=O)(=O)c2ccc([N+](=O)[O-])cc2)cc1)c1ccccc1`, the fold change (FC) turned out to be 0.002.
With `O=C(NNC(=O)c1ccc(CNS(=O)(=O)c2ccccc2[N+](=O)[O-])cc1)c1ccccc1`, the fold change (FC) was 0.397.
Same read-out and setting: to `O=C(NNC(=O)c1ccc(CNS(=O)(=O)c2cccc(Br)c2)cc1)c1ccccc1` belongs 1.27.
The same measure, in the same setting: next, `O=C(NNC(=O)c1ccc(CNS(=O)(=O)c2cccc(Cl)c2)cc1)c1ccccc1`: 1.21; `Nc1ccc(S(=O)(=O)NCc2ccc(C(=O)NNC(=O)c3ccccc3)cc2)cc1`: 0.379.
Take `O=C(NNC(=O)c1ccc(CNS(=O)(=O)c2ccc(Br)cc2)cc1)c1ccccc1`: the fold change (FC) came to 0.315.
`COc1cccc(S(=O)(=O)NCc2ccc(C(=O)NNC(=O)c3ccccc3)cc2)c1`: the fold change (FC) is -0.062.
Same read-out and setting: to `O=C(NNC(=O)c1ccc(CNS(=O)(=O)c2ccc(Cl)cc2)cc1)c1ccccc1` belongs 0.279; to `O=C(NNC(=O)c1ccc(CNS(=O)(=O)c2ccccc2F)cc1)c1ccccc1`, 0.019.
Regarding `O=C(NNC(=O)c1ccc(CNS(=O)(=O)c2ccccc2Br)cc1)c1ccccc1`, the fold change (FC) came to 0.045.
As to `O=C(NNC(=O)c1ccc(CNS(=O)(=O)c2cccs2)cc1)c1ccccc1`, the fold change (FC) worked out at 0.529.
The same measure, in the same setting: to `O=C(NNC(=O)c1ccc(CNS(=O)(=O)c2cccc([N+](=O)[O-])c2)cc1)c1ccccc1` belongs 0.161.
Same read-out and setting: to `O=C(NNC(=O)c1ccc(CNS(=O)(=O)c2ccc(I)cc2)cc1)c1ccccc1` belongs 0.051.
Same read-out and setting: next, `N#Cc1cccc(S(=O)(=O)NCc2ccc(C(=O)NNC(=O)c3ccccc3)cc2)c1`: 0.151.
Regarding `O=C(NNC(=O)c1ccc(CNS(=O)(=O)c2cccc(F)c2)cc1)c1ccccc1`, the fold change (FC) was found to be 0.818.
Same read-out and setting: next, `O=C(NNC(=O)c1ccc(CNS(=O)(=O)c2cccc(I)c2)cc1)c1ccccc1`: 1.19; `O=C(O)c1ccc(S(=O)(=O)NCc2ccc(C(=O)NNC(=O)c3ccccc3)cc2)cc1`: 0.283; `O=C(NNC(=O)c1ccc(CNS(=O)(=O)c2ccccc2)cc1)c1ccccc1`: 0.351.
For the compound `O=C(NNC(=O)c1ccc(CNS(=O)(=O)c2cccnc2)cc1)c1ccccc1`, the fold change (FC) came to 0.151.
In the case of `Cc1cccc(S(=O)(=O)NCc2ccc(C(=O)NNC(=O)c3ccccc3)cc2)c1`, the fold change (FC) is 0.28.

Broadly, the IC50 is the concentration needed to halve the response being measured.
